According to ChEMBL document CHEMBL1909519, “L-Proline anchored multicomponent synthesis of novel pyrido[2,3-a]carbazoles; investigation of in vitro antimicrobial, antioxidant, cytotoxicity and structure activity relationship studies” (Eur J Med Chem, 2011):
≈ marks a conversion by molar mass, not a printed value.

Tests used:
[1] = tested on: Staphylococcus aureus; experiment: Antibacterial activity against Staphylococcus aureus at 50 ug/ml after 24 hrs by agar disk diffusion assay; assay type: functional; settings: read-out: DIZ
Summary of the method: (§1)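 Agar well diffusion on nutrient agar against Gram-positive clinical isolates (PSG Hospital, Coimbatore). Compounds in DMSO tested at 0 (control), 25, 50, 75, 100; DMSO as solvent and negative control; ciprofloxacin ([…]) as positive control. Plates incubated 37 ± 2 °C, 24 h; zone of inhibition diameter read in mm.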

[2] = tested on: Enterococcus faecalis; experiment: Antibacterial activity against Enterococcus faecalis at 50 ug/ml after 24 hrs by agar disk diffusion assay; assay type: functional; settings: read-out: DIZ; summary of the method: as §1
[3] = tested on: Escherichia coli; experiment: Antibacterial activity against Escherichia coli at 50 ug/ml after 24 hrs by agar disk diffusion assay; assay type: functional; settings: read-out: DIZ
Summary of the method: (§2)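 Gram-negative clinical isolates (PSG Hospital, Coimbatore) tested by agar well diffusion on nutrient agar. Compounds dissolved in DMSO at 0 (control), 25, 50, 75, 100; DMSO was the negative control and ciprofloxacin ([…]) the positive control. Incubation 37 ± 2 °C for 24 h, then inhibition zone diameter measured in mm.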

[4] = tested on: Klebsiella pneumoniae; experiment: Antibacterial activity against Klebsiella pneumoniae at 50 ug/ml after 24 hrs by agar disk diffusion assay; assay type: functional; settings: read-out: DIZ; summary of the method: as §2
[5] = tested on: Aspergillus niger; experiment: Antifungal activity against Aspergillus niger at 50 ug/ml after 48 hrs by agar disk diffusion assay; assay type: functional; settings: read-out: DIZ
Summary of the method: (§3)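 Fungal isolates (PSG Hospital, Coimbatore) grown on Sabouraud dextrose agar; agar well diffusion with compounds in DMSO at 0 (control), 25, 50, 75, 100. DMSO negative control, fluconazole ([…]) positive control. Plates held 28 ± 2 °C for 48 h; zone of inhibition diameter recorded in mm.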

[6] = tested on: Candida albicans; experiment: Antifungal activity against Candida albicans at 50 ug/ml after 48 hrs by agar disk diffusion assay; assay type: functional; settings: read-out: DIZ; summary of the method: as §3
[7] = tested on: Staphylococcus aureus; experiment: Antibacterial activity against Staphylococcus aureus after 24 hrs by agar disk diffusion assay; assay type: functional; summary of the method: as §1
[8] = tested on: Enterococcus faecalis; experiment: Antibacterial activity against Enterococcus faecalis after 24 hrs by agar disk diffusion assay; assay type: functional; summary of the method: as §1
[9] = tested on: Escherichia coli; experiment: Antibacterial activity against Escherichia coli after 24 hrs by agar disk diffusion assay; assay type: functional; summary of the method: as §2
[10] = tested on: Klebsiella pneumoniae; experiment: Antibacterial activity against Klebsiella pneumoniae after 24 hrs by agar disk diffusion assay; assay type: functional; summary of the method: as §2
[11] = tested on: Aspergillus niger; experiment: Antifungal activity against Aspergillus niger after 48 hrs by agar disk diffusion assay; assay type: functional; summary of the method: as §3
[12] = tested on: Candida albicans; experiment: Antifungal activity against Candida albicans after 48 hrs by agar disk diffusion assay; assay type: functional; summary of the method: as §3
[13] = tested on: A549; experiment: Cytotoxicity against human A549 cells after 48 hrs by SRB assay; assay type: functional, cell-based; settings: A549, 48 h
Summary of the method: (§4)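 Cells in RPMI-1640 with 10% heat-inactivated FBS, 1 mM NaHCO3, 2 mM L-glutamine, 37 °C, 5% CO2; seeded (B16F10 5 × 10⁴ cells/mL, others 1 × 10⁵ cells/mL), 24 h, then compounds in DMSO at 1.56–50 for 48 h, triplicate wells. TCA fixation, SRB staining 30 min, tris extraction, OD 520 nm; IC50 by linear regression, mean ± SD of three independent experiments; cisplatin positive control.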

[14] = tested on: B16-F10; experiment: Cytotoxicity against mouse B16F10 cells after 48 hrs by SRB assay; assay type: functional, cell-based; settings: B16-F10, 48 h; summary of the method: as §4
[15] = tested on: HCT-15; experiment: Cytotoxicity against human HCT15 cells after 48 hrs by SRB assay; assay type: functional, cell-based; settings: HCT-15, 48 h; summary of the method: as §4
[16] = Cytotoxicity against human SK-MEL-12 cells after 48 hrs by SRB assay; assay type: functional, cell-based; summary of the method: as §4
[17] = tested on: SK-OV-3; experiment: Cytotoxicity against human SKOV3 cells after 48 hrs by SRB assay; assay type: functional, cell-based; settings: SK-OV-3, 48 h; summary of the method: as §4
[18] = tested on: Radical scavenging activity; experiment: Antioxidant activity assessed as DPPH radical scavenging activity after 30 mins by micro plate reader; assay type: functional
Summary of the method: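 DPPH assay: various compound concentrations brought to volume with ethanol, mixed with 0.1 mM ethanolic DPPH alongside vitamin C standard; shaken 30 min at 24 °C, absorbance read at 517 nm; concentration giving 50% decrease determined.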

[19] = tested on: Staphylococcus aureus; experiment: Antibacterial activity against Staphylococcus aureus at 25 ug/ml after 24 hrs by agar disk diffusion assay; assay type: functional; settings: read-out: DIZ; summary of the method: as §1
[20] = tested on: Enterococcus faecalis; experiment: Antibacterial activity against Enterococcus faecalis at 25 ug/ml after 24 hrs by agar disk diffusion assay; assay type: functional; settings: read-out: DIZ; summary of the method: as §1
[21] = tested on: Escherichia coli; experiment: Antibacterial activity against Escherichia coli at 25 ug/ml after 24 hrs by agar disk diffusion assay; assay type: functional; settings: read-out: DIZ; summary of the method: as §2
[22] = tested on: Klebsiella pneumoniae; experiment: Antibacterial activity against Klebsiella pneumoniae at 25 ug/ml after 24 hrs by agar disk diffusion assay; assay type: functional; settings: read-out: DIZ; summary of the method: as §2
[23] = tested on: Aspergillus niger; experiment: Antifungal activity against Aspergillus niger at 25 ug/ml after 48 hrs by agar disk diffusion assay; assay type: functional; settings: read-out: DIZ; summary of the method: as §3
[24] = tested on: Candida albicans; experiment: Antifungal activity against Candida albicans at 25 ug/ml after 48 hrs by agar disk diffusion assay; assay type: functional; settings: read-out: DIZ; summary of the method: as §3
[25] = tested on: A549; experiment: Ratio of cisplatin IC50 to compound IC50 for human A549 cells; assay type: functional
[26] = tested on: HCT-15; experiment: Ratio of cisplatin IC50 to compound IC50 for human HCT15 cells; assay type: functional
[27] = organism: Homo sapiens; experiment: Ratio of cisplatin IC50 to compound IC50 for human SK-MEL-12; assay type: functional
[28] = tested on: B16-F10; experiment: Ratio of cisplatin IC50 to compound IC50 for mouse B16F10; assay type: functional
[29] = tested on: SK-OV-3; experiment: Cytotoxicity against human SKOV3 cells up to 50 ug/ml after 48 hrs by SRB assay; assay type: functional, cell-based; summary of the method: as §4
[30] = tested on: Staphylococcus aureus; experiment: Antibacterial activity against Staphylococcus aureus at 100 ug/ml after 24 hrs by agar disk diffusion assay; assay type: functional; settings: read-out: DIZ; summary of the method: as §1
[31] = tested on: Enterococcus faecalis; experiment: Antibacterial activity against Enterococcus faecalis at 100 ug/ml after 24 hrs by agar disk diffusion assay; assay type: functional; settings: read-out: DIZ; summary of the method: as §1
[32] = tested on: Escherichia coli; experiment: Antibacterial activity against Escherichia coli at 100 ug/ml after 24 hrs by agar disk diffusion assay; assay type: functional; settings: read-out: DIZ; summary of the method: as §2
[33] = tested on: Klebsiella pneumoniae; experiment: Antibacterial activity against Klebsiella pneumoniae at 100 ug/ml after 24 hrs by agar disk diffusion assay; assay type: functional; settings: read-out: DIZ; summary of the method: as §2
[34] = tested on: Aspergillus niger; experiment: Antifungal activity against Aspergillus niger at 100 ug/ml after 48 hrs by agar disk diffusion assay; assay type: functional; settings: read-out: DIZ; summary of the method: as §3
[35] = tested on: Candida albicans; experiment: Antifungal activity against Candida albicans at 100 ug/ml after 48 hrs by agar disk diffusion assay; assay type: functional; settings: read-out: DIZ; summary of the method: as §3
[36] = Cytotoxicity against human SK-MEL-12 cells up to 50 ug/ml after 48 hrs by SRB assay; assay type: functional, cell-based; summary of the method: as §4

Compound | zone of inhibition at 50 µg/mL [1] | zone of inhibition at 50 µg/mL [2] | zone of inhibition at 50 µg/mL [3] | zone of inhibition at 50 µg/mL [4] | zone of inhibition at 50 µg/mL [5] | zone of inhibition at 50 µg/mL [6] | MIC [7] | MIC [8] | MIC [9] | MIC [10] | MIC [11] | MIC [12] | IC50 [13] | IC50 [14] | IC50 [15] | IC50 [16] | IC50 [17] | IC50 [18] | zone of inhibition at 25 µg/mL [19] | IC50 [29] | also measured
Cc1ccc2[nH]c3c(c2c1)CCc1c-3nc(N)c(C#N)c1-c1cccnc1 | 20 mm | 20 mm | 19 mm | 18 mm | 3 mm | 5 mm | 50 µg/mL (≈ 142 µM) | 50 µg/mL (≈ 142 µM) | 50 µg/mL (≈ 142 µM) | 50 µg/mL (≈ 142 µM) | > 100 µg/mL | > 100 µg/mL | 16.1 µg/mL (≈ 45.9 µM) | 13.7 µg/mL (≈ 39 µM) | 47.6 µg/mL (≈ 136 µM) | 16.6 µg/mL (≈ 47.3 µM) | 10.6 µg/mL (≈ 30.1 µM) | 511.24 µg/mL (≈ 1450 µM) |  |  | 
Cc1ccc2[nH]c3c(c2c1)CCc1c-3nc(N)c(C#N)c1-c1cccs1 |  |  |  |  |  |  | 25 µg/mL (≈ 70.1 µM) | 25 µg/mL (≈ 70.1 µM) | 25 µg/mL (≈ 70.1 µM) | 25 µg/mL (≈ 70.1 µM) | 75 µg/mL (≈ 210 µM) | 75 µg/mL (≈ 210 µM) | 4.04 µg/mL (≈ 11.3 µM) | 2.85 µg/mL (≈ 8 µM) | 3.45 µg/mL (≈ 9.68 µM) | 4.61 µg/mL (≈ 12.9 µM) | 10 µg/mL (≈ 28.1 µM) | 227.37 µg/mL (≈ 638 µM) | 26 mm |  | zone of inhibition at 25 µg/mL [20]: 29 mm; zone of inhibition at 25 µg/mL [21]: 27 mm; zone of inhibition at 25 µg/mL [22]: 28 mm; zone of inhibition at 25 µg/mL [23]: 15 mm; zone of inhibition at 25 µg/mL [24]: 17 mm; Ratio IC50 [25]: 1.39; Ratio IC50 [26]: 2.31; Ratio IC50 [27]: 2.25; Ratio IC50 [28]: 1.94
CCOC(=O)c1c(N)nc2c(c1-c1cccnc1)CCc1c-2[nH]c2ccc(C)cc12 | 19 mm | 17 mm | 20 mm | 21 mm | 4 mm | 9 mm | 50 µg/mL (≈ 125 µM) | 50 µg/mL (≈ 125 µM) | 50 µg/mL (≈ 125 µM) | 50 µg/mL (≈ 125 µM) | > 100 µg/mL | > 100 µg/mL | 43.7 µg/mL (≈ 110 µM) | 29.4 µg/mL (≈ 73.8 µM) | 33.8 µg/mL (≈ 84.8 µM) | 24.9 µg/mL (≈ 62.5 µM) |  | 210.34 µg/mL (≈ 528 µM) |  | Not Active | 
Cc1ccc2[nH]c3c(c2c1)CCc1c-3nc(N)c(C#N)c1-c1ccccc1 |  |  |  |  |  |  | 100 µg/mL (≈ 285 µM) | 100 µg/mL (≈ 285 µM) | 100 µg/mL (≈ 285 µM) | 100 µg/mL (≈ 285 µM) | > 100 µg/mL | > 100 µg/mL | 49.2 µg/mL (≈ 141 µM) | 47.6 µg/mL (≈ 136 µM) | 44.9 µg/mL (≈ 128 µM) |  |  | 205.5 µg/mL (≈ 586 µM) |  | Not Active | zone of inhibition at 100 µg/mL [30]: 12 mm; zone of inhibition at 100 µg/mL [31]: 14 mm; zone of inhibition at 100 µg/mL [32]: 16 mm; zone of inhibition at 100 µg/mL [33]: 15 mm; zone of inhibition at 100 µg/mL [34]: 4 mm; zone of inhibition at 100 µg/mL [35]: 3 mm; IC50 [36]: Not Active
Cc1ccc2[nH]c3c(c2c1)CCc1c-3nc(N)c(C#N)c1-c1ccc(Br)cc1 |  |  |  |  |  |  | 25 µg/mL (≈ 58.2 µM) | 25 µg/mL (≈ 58.2 µM) | 25 µg/mL (≈ 58.2 µM) | 25 µg/mL (≈ 58.2 µM) | > 100 µg/mL | > 100 µg/mL | 35 µg/mL (≈ 81.5 µM) | 2.84 µg/mL (≈ 6.62 µM) | 11 µg/mL (≈ 25.7 µM) |  |  | 140.21 µg/mL (≈ 327 µM) | 24 mm | Not Active | zone of inhibition at 25 µg/mL [20]: 23 mm; zone of inhibition at 25 µg/mL [21]: 22 mm; zone of inhibition at 25 µg/mL [22]: 25 mm; zone of inhibition at 25 µg/mL [23]: 6 mm; zone of inhibition at 25 µg/mL [24]: 7 mm; Ratio IC50 [28]: 2; IC50 [36]: Not Active
